Laboratory results reported in PubChem BioAssay.
Active and inactive are the calls of the source. Cut-off read from the data, not from the text of the source, unless noted: active = inhibition above about 30%; inactive = the rest.

Columns and labels:
[1] = reducers of endogenous Her2 protein level, primary screen, SKBR3 breast tumor cells, AlphaScreen, ATP viability (AID 461;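 active = Her2 level under about 52% in both replicate screens, with viability over 70% of control, limit read from the data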;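 for Her2 level: lower value means less Her2 protein in the cells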;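 for viability: percent of carrier control wells set as 100% viability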); conditions: 18-24 h, measured here: SKBR3 viability, ATP luminescence, at 10 µM
[2] = target: Receptor tyrosine-protein kinase erbB-2 (Homo sapiens) (UniProt P04626); assay: as above; conditions: 18-24 h, at 10 µM, stronger effect = lower value
Sequence of Receptor tyrosine-protein kinase erbB-2 (Homo sapiens) (P04626 whole entry, looked up): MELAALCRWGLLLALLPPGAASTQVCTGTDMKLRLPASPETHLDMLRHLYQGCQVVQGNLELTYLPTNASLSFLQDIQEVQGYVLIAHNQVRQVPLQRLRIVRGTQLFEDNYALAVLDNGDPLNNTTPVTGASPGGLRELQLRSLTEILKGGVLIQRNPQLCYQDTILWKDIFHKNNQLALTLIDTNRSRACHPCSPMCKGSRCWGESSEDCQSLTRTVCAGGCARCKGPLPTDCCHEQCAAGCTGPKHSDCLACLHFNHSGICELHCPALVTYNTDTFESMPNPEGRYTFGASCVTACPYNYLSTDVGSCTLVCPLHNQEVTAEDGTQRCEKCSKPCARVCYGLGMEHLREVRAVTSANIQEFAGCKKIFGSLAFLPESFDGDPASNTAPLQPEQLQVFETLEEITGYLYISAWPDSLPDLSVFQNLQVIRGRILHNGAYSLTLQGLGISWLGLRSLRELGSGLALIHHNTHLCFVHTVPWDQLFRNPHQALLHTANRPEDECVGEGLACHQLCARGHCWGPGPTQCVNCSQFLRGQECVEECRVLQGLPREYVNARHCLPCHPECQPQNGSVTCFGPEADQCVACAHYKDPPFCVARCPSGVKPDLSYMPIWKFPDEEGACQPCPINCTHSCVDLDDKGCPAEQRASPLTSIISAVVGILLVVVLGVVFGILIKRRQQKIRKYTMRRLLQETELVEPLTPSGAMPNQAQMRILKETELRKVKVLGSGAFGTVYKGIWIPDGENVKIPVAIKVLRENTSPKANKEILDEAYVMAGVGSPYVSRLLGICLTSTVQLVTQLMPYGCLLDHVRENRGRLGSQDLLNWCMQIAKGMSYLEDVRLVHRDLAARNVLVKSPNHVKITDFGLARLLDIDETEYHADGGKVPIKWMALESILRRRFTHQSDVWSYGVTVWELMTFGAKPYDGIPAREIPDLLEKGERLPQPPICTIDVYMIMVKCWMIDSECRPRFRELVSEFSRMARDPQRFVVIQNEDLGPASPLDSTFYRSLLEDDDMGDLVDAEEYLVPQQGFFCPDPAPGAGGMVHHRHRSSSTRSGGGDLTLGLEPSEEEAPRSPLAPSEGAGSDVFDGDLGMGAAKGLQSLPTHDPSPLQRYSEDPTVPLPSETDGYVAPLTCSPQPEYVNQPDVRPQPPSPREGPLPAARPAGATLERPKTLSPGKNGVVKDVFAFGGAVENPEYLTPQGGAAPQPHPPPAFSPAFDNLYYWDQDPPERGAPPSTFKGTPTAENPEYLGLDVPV

[3] = SK-BR-3 cell growth inhibitors, pilot screen, 24 h, human (AID 572;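 active = viability at or below 10% of carrier control in both of two separate runs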;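 note: compound exposure lasted between 18 and 24 h rather than exactly 24 h; 100% = carrier-treated control wells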); conditions: SK-BR-3 viability, CellTiter-Glo luminescence, at 10 µM, stronger effect = lower value
[4] = HUVEC growth inhibition – cell-based, human, primary screen (AID 575;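 active = viability at or below 30% in both replicate assays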;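 note: 100% = median of untreated cell wells with 0.1% DMSO on each plate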); conditions: HUVEC proliferation, CellTiter-Glo luminescence, 72 h; at 10 µM; stronger effect = lower value
Summary of the method: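 Timing: 72 h treatment at 37 °C; material: HUVEC primary cells; technique: CellTiter-Glo luminescence measuring cellular ATP; controls: vehicle and MePR control wells; measure: percent of median DMSO-control luminescence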

[5] = growth inhibitors of H69AR lung tumor, primary screen, human, duplicate replicates (AID 580;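 active = viability at or under a set limit in both replicates, limit being median viability minus 3 SD, cut at about 48% in these data, passing the limit was not always enough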;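 note: 100% = mean luminescence of untreated wells and 0% = no signal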); conditions: H69AR lung tumor cells viability, ATP luminescence, 72 h; at 10 µM; stronger effect = lower value
[6] = reversal of MRP1-mediated doxorubicin resistance, pilot screen, H69AR cells, doxorubicin co-treatment (AID 601;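 active = viability loss from added drug above about 55%, and viability with drug at most 40%, in both replicates, limit read from the data, passing the limit was not always enough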); conditions: CellTiter-Glo, 72 h, at 10 µM; for differential viability (reversal): stronger effect = higher value
[7] = 384-well plate pilot, post-Golgi transport modulator project, inhibition of yeast transport mutant growth (AID 636; in the data active = inhibition above about 31%); conditions: absorbance 615 nm, about 18 h, stronger effect = higher value
[8] = growth suppression of yeast trafficking mutant, preliminary HTS, modulators of trafficking downstream of Golgi apparatus project, 1536-format plate, OD 615 nm (AID 637); conditions: yeast transport mutant growth, absorbance 615 nm, 18 h; stronger effect = higher value
[9] = H69AR cells + 2 uM doxorubicin, measured here: viability with 2 uM doxorubicin, stronger effect = lower value
[10] = H69AR cells, compound alone cytotoxicity

Row | Structure (SMILES) | viability [1] | Her2 level [2] | viability [3] | viability [4] | viability [5] | differential viability (reversal) ([6]; H69AR cells + 2 uM doxorubicin) | viability [6, 9] | viability [6, 10] | inhibition [7] | inhibition [8]
1 | CC(C)CCn1c(=O)c2ccccc2n2c(CN(C)Cc3ccccc3)nnc12 | 83.5% | 100% (inactive) | 83.5% (inactive) | 70.3% (inactive) | 84.4% (inactive) | 72.3% (active) | 12.1% | 84.4% | -6.08% (inactive) | 11.3% (inactive)
2 | CC(C)[C@H](NC(=O)[C@@H]1CSCN1C(=O)OC(C)(C)C)C(=O)NCC1CCC(C(=O)O)CC1 (stereo not given in full) | 105% | 104% (inactive) | 105% (inactive) | 113% (inactive) | 102% (inactive) | 2.67% (inactive) | 99.3% | 102% | -3.33% (inactive) | -3.23% (inactive)
3 | CCOC(=O)CC12CN3CN(C1)CC(CC(=O)OCC)(C3)C2=O | 94% | 86% (inactive) | 94% (inactive) | 89.1% (inactive) | 98.3% (inactive) | 3.54% (inactive) | 94.7% | 98.3% | -5.95% (inactive) | 0.49% (inactive)
4 | OC(CNCC1COc2ccccc2O1)COCc1cccs1 (stereo not given) | 98% | 89.5% (inactive) | 98% (inactive) | 87.5% (inactive) | 83.1% (inactive) | 0.95% (inactive) | 82.1% | 83.1% | -2.08% (inactive) | -7.94% (inactive)
5 | COc1ccc2c(c1)[nH]c1c(=O)n(CCN(C)C)cnc12 | 105% | 85.5% (inactive) | 105% (inactive) | 104% (inactive) | 91.8% (inactive) | -8.28% (inactive) | 100% | 91.8% | -3.16% (inactive) | 1.48% (inactive)
6 | CCOc1ccc2[nH]c(=O)c(C(c3nnnn3Cc3ccco3)N3CCC(C)CC3)cc2c1 (stereo not given) | 80.5% | 81.5% (inactive) | 80.5% (inactive) | 82.3% (inactive) | 85.7% (inactive) | -1.93% (inactive) | 87.7% | 85.7% | -5.34% (inactive) | 3.02% (inactive)
7 | CCOC(=O)N1CCN(c2cc3nccnc3cc2F)CC1 | 114% | 92% (inactive) | 114% (inactive) | 84.5% (inactive) | 99.3% (inactive) | 5.61% (inactive) | 93.7% | 99.3% | -7.03% (inactive) | -4.17% (inactive)
8 | Cc1ccc(-c2nnn(CC(=O)N(CC(=O)NC3CCCCC3)c3cnc4ccccc4c3)n2)o1 | 98% | 92% (inactive) | 98% (inactive) | 93.3% (inactive) | 96.5% (inactive) | 15.9% (inactive) | 80.6% | 96.5% | -7.6% (inactive) | -1.61% (inactive)
9 | CCOC(=O)Cc1c(C)c2c(O)cc(O)cc2oc1=O | 84.5% | 77.5% (inactive) | 84.5% (inactive) | 97.3% (inactive) | 99% (inactive) | 12.2% (inactive) | 86.8% | 99% | -6.27% (inactive) | 1.9% (inactive)
10 | CC1CCCC(NC(=O)CSc2ncccc2C(=O)O)C1C (stereo not given) | 95% | 79% (inactive) | 95% (inactive) | 86.4% (inactive) | 87.8% (inactive) | 3.03% (inactive) | 84.7% | 87.8% | -4.61% (inactive) | -4.36% (inactive)
11 | COc1ccc(OC)c(C2/C(=C(\O)c3ccc4c(c3)OCCO4)C(=O)C(=O)N2CCCN(C)C)c1 (stereo not given) | 102% | 76.5% (inactive) | 102% (inactive) | 111% (inactive) | 101% (inactive) | 9.38% (inactive) | 91.3% | 101% | -4.05% (inactive) | -3.81% (inactive)
12 | CCN(CC)CCCN1C(=O)C(=O)/C(=C(/O)c2ccccc2)C1c1ccccn1 (stereo not given) | 96.5% | 100% (inactive) | 96.5% (inactive) | 111% (inactive) | 96% (inactive) | 6.26% (inactive) | 89.7% | 96% | -1.35% (inactive) | -4.92% (inactive)
13 | O=C(COc1cccc(Oc2ccccc2)c1)Nc1ncccn1 | 99.5% | 106% (inactive) | 99.5% (inactive) | 110% (inactive) | 94.3% (inactive) | 6.76% (inactive) | 87.5% | 94.3% | -3.9% (inactive) | -3.81% (inactive)
14 | CCC1CCCN1Cn1cnc2c([nH]c3ccc(OC)cc32)c1=O (stereo not given) | 104% | 90% (inactive) | 104% (inactive) | 111% (inactive) | 91.3% (inactive) | 1.38% (inactive) | 89.9% | 91.3% | -5.6% (inactive) | 2.42% (inactive)
15 | CC(C)N(C=O)C1(C(=O)NC2CCCCC2)CCCCC1 | 100% | 106% (inactive) | 100% (inactive) | 97.9% (inactive) | 112% (inactive) | 13.7% (inactive) | 97.9% | 112% | -0.53% (inactive) | -6.61% (inactive)
16 | CCOC(=O)c1cc2c(=O)n3cccc(C)c3nc2n(Cc2ccco2)c1=NC(=O)c1cccnc1 | 92.5% | 82% (inactive) | 92.5% (inactive) | 71.4% (inactive) | 80.7% (inactive) | 8.21% (inactive) | 72.4% | 80.7% | -1.71% (inactive) | 2.58% (inactive)

Row | Structure (SMILES) | viability [1] | Her2 level [2] | viability [3] | viability [4] | viability [5] | differential viability (reversal) ([6]; H69AR cells + 2 uM doxorubicin) | viability [6, 9] | viability [6, 10] | inhibition [7] | inhibition [8]
17 | O=C(CCCN1C(=O)c2ccccc2C1=O)Oc1ccc(F)cc1 | 98% | 98% (inactive) | 98% (inactive) | 98.2% (inactive) | 94.8% (inactive) | 9.54% (inactive) | 85.2% | 94.8% | -5.47% (inactive) | 1.29% (inactive)
18 | COc1cc(OC)cc(C(=O)N2CCN(C(=O)c3ccc(OC)c(OC)c3)CC2)c1 | 100% | 104% (inactive) | 100% (inactive) | 86.1% (inactive) | 92.4% (inactive) | -11.1% (inactive) | 103% | 92.4% | -1.84% (inactive) | -6.45% (inactive)
19 | CCN(CC)c1ccc(NC(=O)c2cncc(Br)c2)cc1 | 97.5% | 91% (inactive) | 97.5% (inactive) | 76.2% (inactive) | 79.9% (inactive) | -25.4% (inactive) | 105% | 79.9% | -4.47% (inactive) | 3.77% (inactive)
20 | O=C1CCCN1CCCNc1ncnc2c1[nH]c1ccc(Cl)cc12 | 89% | 81% (inactive) | 89% (inactive) | 85.3% (inactive) | 80.9% (inactive) | 3.12% (inactive) | 77.8% | 80.9% | -7.6% (inactive) | -0.48% (inactive)
21 | CCOc1nc2ccccc2nc1NS(=O)(=O)c1ccccc1 | 83% | 75% (inactive) | 83% (inactive) | 91.3% (inactive) | 88.5% (inactive) | 0.49% (inactive) | 88% | 88.5% | -2.24% (inactive) | 3.82% (inactive)
22 | CCCOc1ccc(/C(O)=C2/C(=O)C(=O)N(CCCOC)C2c2ccncc2)cc1 (stereo not given) | 98% | 84% (inactive) | 98% (inactive) | 110% (inactive) | 94.5% (inactive) | 7.81% (inactive) | 86.7% | 94.5% | -9.46% (inactive) | 3.67% (inactive)
23 | CC1(C)CC(=O)C(C(=O)CCCCC(=O)C2C(=O)CC(C)(C)CC2=O)C(=O)C1 | 99.5% | 158% (inactive) | 99.5% (inactive) | 98.4% (inactive) | 95.1% (inactive) | 6.97% (inactive) | 88.2% | 95.1% | 0.53% (inactive) | -0.5% (inactive)
24 | CN(C)c1ccc(-c2nn3c(-c4ccc(Cl)cc4Cl)nnc3s2)cc1 | 100% | 71% (inactive) | 100% (inactive) | 46.7% (inactive) | 15.1% (active) | -42.6% (inactive) | 57.7% | 15.1% | -6.08% (inactive) | 5.08% (inactive)
25 | COc1ccc(CNc2nc(NCc3ccc(OC)cc3)n(S(C)(=O)=O)n2)cc1 | 104% | 114% (inactive) | 104% (inactive) | 92.6% (inactive) | 110% (inactive) | 8.61% (inactive) | 101% | 110% | 0% (inactive) | 0.82% (inactive)
26 | O=c1c2c3c(sc2n2cnnc2n1CCc1ccccc1)CCCC3 | 96.5% | 78.5% (inactive) | 96.5% (inactive) | 57.7% (inactive) | 77.1% (inactive) | 8.96% (inactive) | 68.1% | 77.1% | -3.47% (inactive) | 6.45% (inactive)
27 | CCOc1ccc(C(=O)OCc2nnc(-c3cccs3)o2)cc1OC | 106% | 96% (inactive) | 106% (inactive) | 116% (inactive) | 99.9% (inactive) | 25.9% (inactive) | 74% | 99.9% | -3.12% (inactive) | 2.38% (inactive)
28 | COc1cc2c(cc1OC)-c1cc(Nc3ccc4c(c3)OCCO4)nc(=O)n1CC2 | 91.5% | 82.5% (inactive) | 91.5% (inactive) | 63.2% (inactive) | 71.2% (inactive) | -6.86% (inactive) | 78.1% | 71.2% | -0.91% (inactive) | -4.17% (inactive)
29 | COc1ccc(-c2nc(C#N)c(N3CCN(c4ccccc4)CC3)o2)cc1 | 94.5% | 98.5% (inactive) | 94.5% (inactive) | 94.7% (inactive) | 105% (inactive) | 11.7% (inactive) | 93.8% | 105% | -2.05% (inactive) | 3.33% (inactive)
30 | O=C(NC1CC1)C1CCN(c2ccc(S(=O)(=O)N3CCOCC3)cc2)CC1 | 92.5% | 138% (inactive) | 92.5% (inactive) | 83% (inactive) | 94.7% (inactive) | 17.1% (inactive) | 77.7% | 94.7% | -0.13% (inactive) | -10% (inactive)
31 | O=c1c(-c2ccc(Br)cc2)coc2c(CN3CCOCC3)c(O)ccc12 | 85.5% | 80.5% (inactive) | 85.5% (inactive) | 101% (inactive) | 92.2% (inactive) | -4.24% (inactive) | 96.5% | 92.2% | -3.33% (inactive) | -2.22% (inactive)
32 | COc1ccc(C2CC(C(F)(F)F)n3ncc(C(=O)NCc4cccnc4)c3N2)cc1OC (stereo not given) | 86.5% | 93% (inactive) | 86.5% (inactive) | 94.2% (inactive) | 91.1% (inactive) | 11.6% (inactive) | 79.5% | 91.1% | -4.47% (inactive) | 2.33% (inactive)
